Inhibition and EC50 data for 26 molecules are collected here from ChEMBL document CHEMBL2016531, “Identification of NAE Inhibitors Exhibiting Potent Activity in Leukemia Cells: Exploring the Structural Determinants of NAE Specificity” (ACS Med Chem Lett, 2011).

For assay [1], the target named is Ubiquitin-like modifier-activating enzyme 5 (Homo sapiens) (UniProt Q9GZZ9). In words: Inhibition of human recombinant UBA5 assessed as inhibition of […]-UFM1 complex formation at 10 uM after 1.5 hrs by Western blot analysis. The gist of the method:
(§1)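 Cell-free gel assay. Purified human recombinant E1 incubated with its matching Ub/Ubl and E2 in 50 mM HEPES pH 7.4, 5 mM MgCl2, 1–20 μM ATP. Inhibitor at 0, 0.001, 0.01, 0.1, 1 or 10 μM, 1.5 h at room temperature. Products resolved by SDS-PAGE, immunoblotted and detected by ECL; densitometry used for semiquantitation.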
(In western blotting, separated proteins are transferred to a membrane and probed.)

The species entered for assay [2] is Homo sapiens. In words: Inhibition of human recombinant UAE assessed as inhibition of UbcH6-Ub complex formation at 0.001 to 10 uM after 1.5 hrs by Western blot analysis. The method in brief:
as §1

Assay [3] deals with SUMO-activating enzyme (Homo sapiens) (UniProt Q9UBE0+Q9UBT2). In words: Inhibition of human recombinant SAE1/2 assessed as inhibition of SUMO1-UbcH9 complex formation at 0.001 to 10 uM after 1.5 hrs by Western blot analysis. Type of assay: protein-complex assay. The gist of the method: as §1
The species named for assay [4] is Homo sapiens. In words: Inhibition of human recombinant NAE assessed as inhibition of NEDD8-UbcH12 complex formation at 0.001 to 10 uM after 1.5 hrs by Western blot analysis. The gist of the method: as §1
A further assay relates to K562. In words: Antiproliferative activity against human K562 cells after 72 hrs by CellTiter-Glo assay. Type of assay: functional, cell-based. Conditions: K562, 72 h. The gist of the method: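 K562 leukemia cells exposed to increasing concentrations for 72 h; growth and viability read by CellTiter-Glo luminescence.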
Assay [5] is filed under the species Homo sapiens. In words: Inhibition of human recombinant NAE assessed as inhibition of NEDD8-UbcH12 complex formation at <10 nM after 1.5 hrs by Western blot analysis. The method in brief: as §1
For assay [6], the species on record is Homo sapiens. In words: Inhibition of human recombinant NAE assessed as inhibition of NEDD8-UbcH12 complex formation at 10 nM after 1.5 hrs by Western blot analysis. The gist of the method:
as §1

The species named for assay [7] is Homo sapiens. In words: Inhibition of human recombinant NAE assessed as inhibition of NEDD8-UbcH12 complex formation at 1 nM after 1.5 hrs by Western blot analysis. The gist of the method:
as §1

Calls of active or inactive are those of the source. The calls are words filed in the database; no cut-off is given here.

Sequence of Ubiquitin-like modifier-activating enzyme 5 (Homo sapiens) (Q9GZZ9 whole entry): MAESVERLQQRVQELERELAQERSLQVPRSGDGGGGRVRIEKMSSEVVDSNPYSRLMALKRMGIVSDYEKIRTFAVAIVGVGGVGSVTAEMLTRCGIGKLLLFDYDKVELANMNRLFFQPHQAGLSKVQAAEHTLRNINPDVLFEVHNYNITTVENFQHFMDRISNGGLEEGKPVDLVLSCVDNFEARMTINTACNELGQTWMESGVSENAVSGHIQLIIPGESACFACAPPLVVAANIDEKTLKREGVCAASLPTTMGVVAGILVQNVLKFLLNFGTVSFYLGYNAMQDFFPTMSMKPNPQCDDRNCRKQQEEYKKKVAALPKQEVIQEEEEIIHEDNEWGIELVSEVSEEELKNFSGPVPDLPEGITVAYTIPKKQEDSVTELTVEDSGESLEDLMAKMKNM

The inhibition is the drop in the measured response relative to a control, in per cent. As for `NS(=O)(=O)OC[C@H]1O[C@@H](n2cnc3c(N[C@@H]4C[C@H]5CCC4C5)ncnc32)[C@H](O)[C@@H]1O`, the inhibition result in assay [1] was “inactive”. For the same molecule, the inhibition entry (in the assay filed under Homo sapiens [2]; in assay [3]; in the assay listed under Homo sapiens [4]) was “Active” in each case.
In general, EC50 refers to the midpoint of the concentration-response curve. Low values mean higher potency in that assay, high ones lower potency in that assay. Consider `NS(=O)(=O)OC[C@H]1O[C@@H](n2cnc3c(NCCc4cccs4)ncnc32)[C@H](O)[C@@H]1O`, for which the inhibition result in assay [1] is “inactive”. In the assay on K562, this molecule yielded an EC50 of 559 nM. In addition, the inhibition entry (in the assay listed under Homo sapiens [2]; in assay [3]; in the assay filed under Homo sapiens [4]) was “Active” each time.
With `CCCCCC(C)Nc1ncnc2c1ncn2[C@@H]1O[C@H](COS(N)(=O)=O)[C@@H](O)[C@H]1O` (stereo partly drawn), in assay [1], the inhibition entry was “inactive”. Further, in the assay on K562, the EC50 was determined as 203 nM. Moreover, the inhibition result (in the assay listed under Homo sapiens [2]; in assay [3]; in the assay listed under Homo sapiens [4]) was “Active” throughout.
`NS(=O)(=O)OC[C@H]1O[C@@H](n2cnc3c(NCCCn4ccnc4)ncnc32)[C@H](O)[C@@H]1O`: the inhibition result in assay [1] is “inactive”. The inhibition entry (in the assay filed under Homo sapiens [2]; in assay [3]; in the assay listed under Homo sapiens [4]) was “Active” each time.
As for `CC(C)CC(C)Nc1ncnc2c1ncn2[C@@H]1O[C@H](COS(N)(=O)=O)[C@@H](O)[C@H]1O` (stereo partly drawn), in assay [1], the inhibition result was “inactive”. Further, the inhibition result (in the assay listed under Homo sapiens [2]; in assay [3]; in the assay filed under Homo sapiens [4]) was “Active” each time.
As to `CN(Cc1ccccc1)c1ncnc2c1ncn2[C@@H]1O[C@H](COS(N)(=O)=O)[C@@H](O)[C@H]1O`, in the assay listed under Homo sapiens [5], the inhibition result was “inactive”.
`CC(C)(C)CCNc1ncnc2c1ncn2[C@@H]1O[C@H](COS(N)(=O)=O)[C@@H](O)[C@H]1O`: the inhibition entry in assay [1] was “inactive”. In addition, the midpoint of the response with K562, the EC50, lay at 929 nM. Also, the inhibition entry (in the assay filed under Homo sapiens [2]; in assay [3]; in the assay listed under Homo sapiens [4]) was “Active” in each case. Moreover, in the assay listed under Homo sapiens [6], the inhibition is less than 29%.
On to `CCN(CC)c1ncnc2c1ncn2[C@@H]1O[C@H](COS(N)(=O)=O)[C@@H](O)[C@H]1O`, for which the inhibition result (in assay [1]; in the assay listed under Homo sapiens [5]) was “inactive” throughout. Besides, the inhibition entry (in the assay listed under Homo sapiens [2]; in assay [3]; in the assay listed under Homo sapiens [4]) was “Active” each time.
For the molecule `NS(=O)(=O)OC[C@H]1O[C@@H](n2cnc3c(N4CCOCC4)ncnc32)[C@H](O)[C@@H]1O`, the inhibition result in the assay filed under Homo sapiens [5] was “inactive”.
`CCCCN(CC)c1ncnc2c1ncn2[C@@H]1O[C@H](COS(N)(=O)=O)[C@@H](O)[C@H]1O`: the inhibition result in the assay listed under Homo sapiens [5] is “inactive”.
In the case of `NS(=O)(=O)OC[C@H]1O[C@@H](n2cnc3c(NCC4CCCO4)ncnc32)[C@H](O)[C@@H]1O` (stereo partly drawn), the inhibition entry in assay [1] was “inactive”. The EC50 in the assay with K562 is more than 1000 nM. For the same molecule, the inhibition entry (in the assay listed under Homo sapiens [2]; in assay [3]; in the assay listed under Homo sapiens [4]) was “Active” each time.
As for `NS(=O)(=O)OC[C@H]1O[C@@H](n2cnc3c(NC4CCCCCCC4)ncnc32)[C@H](O)[C@@H]1O`, a half-maximal response in the assay with K562 (EC50) required 380 nM.
With `CCCCN(CCCC)c1ncnc2c1ncn2[C@@H]1O[C@H](COS(N)(=O)=O)[C@@H](O)[C@H]1O`, the inhibition entry (in assay [1]; in the assay filed under Homo sapiens [5]) was “inactive” each time. Besides, the inhibition result (in the assay listed under Homo sapiens [2]; in assay [3]; in the assay listed under Homo sapiens [4]) was “Active” in each case.
Regarding `CNc1ncnc2c1ncn2[C@@H]1O[C@H](COS(N)(=O)=O)[C@@H](O)[C@H]1O`, the inhibition entry in the assay filed under Homo sapiens [7] was “inactive”. Moreover, in the assay listed under Homo sapiens [6], the inhibition was less than 76%.
For `Nc1ncnc2c1ncn2[C@@H]1O[C@H](COS(N)(=O)=O)[C@@H](O)[C@H]1O`, the inhibition in the assay listed under Homo sapiens [7] is less than 16%.
Take `NS(=O)(=O)OC[C@H]1O[C@@H](n2cnc3c(Nc4ccccc4)ncnc32)[C@H](O)[C@@H]1O`: in assay [1], the inhibition result was “inactive”. Also, the inhibition entry (in the assay listed under Homo sapiens [2]; in assay [3]; in the assay listed under Homo sapiens [4]) was “Active” each time.
On to `CCCCCNc1ncnc2c1ncn2[C@@H]1O[C@H](COS(N)(=O)=O)[C@@H](O)[C@H]1O`, for which it took 181 nM to reach a half-maximal effect with K562 (EC50). Moreover, the inhibition in the assay filed under Homo sapiens [7] is less than 62%.
As to `CCCNc1ncnc2c1ncn2[C@@H]1O[C@H](COS(N)(=O)=O)[C@@H](O)[C@H]1O`, the inhibition entry (in assay [1]; in the assay listed under Homo sapiens [7]) was “inactive” each time. Moreover, the inhibition result (in the assay filed under Homo sapiens [2]; in assay [3]; in the assay listed under Homo sapiens [4]) was “Active” throughout. Besides, the inhibition in the assay filed under Homo sapiens [6] was less than 63%.
`COCCNc1ncnc2c1ncn2[C@@H]1O[C@H](COS(N)(=O)=O)[C@@H](O)[C@H]1O` gave an EC50 with K562 of more than 1000 nM.
On to `NS(=O)(=O)OC[C@H]1O[C@@H](n2cnc3c(N4CCC5CCCCC5C4)ncnc32)[C@H](O)[C@@H]1O` (stereo partly drawn), for which the inhibition result (in assay [1]; in the assay filed under Homo sapiens [5]) was “inactive” in each case. This molecule also returned a concentration for a half-maximal effect (EC50) in the assay with K562 of more than 1000 nM. Besides, the inhibition result (in the assay filed under Homo sapiens [2]; in assay [3]; in the assay listed under Homo sapiens [4]) was “Active” each time.
Consider `CCC(C)Nc1ncnc2c1ncn2[C@@H]1O[C@H](COS(N)(=O)=O)[C@@H](O)[C@H]1O` (stereo partly drawn), for which, in assay [1], the inhibition result is “inactive”. Moreover, the EC50 in the assay with K562 is more than 1000 nM. Also, the inhibition result (in the assay listed under Homo sapiens [2]; in assay [3]; in the assay filed under Homo sapiens [4]) was “Active” in each case. The inhibition in the assay listed under Homo sapiens [6] is less than 25%.
In the case of `CCCCCCCNc1ncnc2c1ncn2[C@@H]1O[C@H](COS(N)(=O)=O)[C@@H](O)[C@H]1O`, the inhibition entry (in assay [1]; in the assay filed under Homo sapiens [7]) was “inactive” throughout. In the assay on K562, it took 132 nM to reach a half-maximal effect (EC50). Moreover, the inhibition entry (in the assay listed under Homo sapiens [2]; in assay [3]; in the assay filed under Homo sapiens [4]) was “Active” throughout.
With `NS(=O)(=O)OC[C@H]1O[C@@H](n2cnc3c(NCc4cccs4)ncnc32)[C@H](O)[C@@H]1O`, the inhibition entry in assay [1] was “inactive”. Further, it took 114 nM to reach a half-maximal effect with K562 (EC50). In addition, the inhibition result (in the assay filed under Homo sapiens [2]; in assay [3]; in the assay filed under Homo sapiens [4]) was “Active” each time. In addition, the inhibition in the assay filed under Homo sapiens [6] worked out at 100%.
With `NS(=O)(=O)OC[C@H]1O[C@@H](n2cnc3c(NCC4COCCOCCOCCOCCO4)ncnc32)[C@H](O)[C@@H]1O` (stereo partly drawn), in assay [1], the inhibition result was “inactive”. Moreover, the EC50 with K562 is more than 1000 nM. Further, the inhibition result (in the assay listed under Homo sapiens [2]; in assay [3]; in the assay filed under Homo sapiens [4]) was “Active” throughout.
As to `NS(=O)(=O)OC[C@@H]1C[C@@H](n2ccc3c(N[C@H]4CCc5ccccc54)ncnc32)C[C@@H]1O` [PEVONEDISTAT], in assay [1], the inhibition result is “inactive”. The EC50 with K562 was found to be 108 nM. Also, the inhibition entry (in the assay listed under Homo sapiens [2]; in assay [3]; in the assay filed under Homo sapiens [4]) was “Active” in each case.
On to `CC(C)(C)CC(C)(C)Nc1ncnc2c1ncn2[C@@H]1O[C@H](COS(N)(=O)=O)[C@@H](O)[C@H]1O`, for which the inhibition entry (in assay [1]; in the assay listed under Homo sapiens [6]) was “inactive” throughout. The concentration for a half-maximal effect (EC50) in the assay with K562 was more than 1000 nM. Further, the inhibition result (in the assay filed under Homo sapiens [2]; in assay [3]; in the assay filed under Homo sapiens [4]) was “Active” throughout.
